From ChEMBL document CHEMBL5712072, “Epigenetic targeting of Hedgehog pathway transcriptional output through BET bromodomain inhibition” (Nat Med, 2014)
Active and inactive are the calls of the source. The rule behind the calls is not given here.

Assays:
[1] = Induction of apoptosis in human Med1 cells assessed as early apoptotic cells by annexin-V/PI staining based flow cytometric analysis (reference value: 1.09%); assay type: functional, Medulloblastoma cell
Med1 [2] = experiment: Antitumor activity in […] Med1 cells xenografted in NSG mouse assessed as reduction in tumor growth at 50 mg/kg/day, ip; assay type: functional, organism-based
Procedure, shortened: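 Med1-MB cells carrying a lentiviral luciferase reporter, 2x10e6 injected into the flank of 4-6 week old NSG mice. After engraftment was confirmed, mice were randomized to JQ1 50 mg/kg IP daily or vehicle. Tumor growth was followed by IVIS imaging as average radiance; tumor size was also recorded at day 21 of treatment.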

[3] = Induction of apoptosis in human Med1 cells assessed as necrotic cells by annexin-V/PI staining based flow cytometric analysis (reference value: 1.87%); assay type: functional, Medulloblastoma cell
Medulloblastoma cell [4] = experiment: Induction of apoptosis in human wildtype SMO expressing medulloblastoma cells assessed as viable cells by annexin-V/PI staining based flow cytometric analysis (reference value: 74.9%); assay type: functional
Danio rerio = species on record: Danio rerio; experiment: Effect on heat shock treated transgenic zebra fish assessed as increase in eye diameter; assay type: functional, organism-based
Procedure, shortened: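 Tg(hsp70l:shha-EGFP)+/− x TL embryos were heat shocked at 38 °C for 15 min at the 8-somite stage, then placed directly in JQ1 (0.6 or 6.0 um) or DMSO. At […] embryos were sorted GFP+/− into fresh drug. Eye dorsal axis length was scored at 56 hpf, n=12 per group; Student's t-test.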

[5] = target: Bromodomain-containing protein 4 (Danio rerio) (UniProt F1R5H6); experiment: Inhibition of BRD4 in danio rerio assessed as decrease in GFP mRNA expression level by qRT-PCR analysis
Medulloblastoma cell [6] = experiment: Induction of apoptosis in human wildtype SMO expressing medulloblastoma cells assessed as early apoptotic cells by annexin-V/PI staining based flow cytometric analysis (reference value: 0.59%); assay type: functional
Medulloblastoma cell [7] = experiment: Cytotoxicity in Ptch-mutated in […] medulloblastoma cells expressing wildtype SMO by CellTiter-Glo analysis; assay type: functional, cell-based
Med1 [8] = experiment: Induction of cell cycle arrest in […] Med1 cells assessed as decreased accumulation of cells in S phase by PI staining based FACS analysis; assay type: functional
Procedure, shortened: (§1)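 Med1-MB cells were treated with JQ1, fixed in 70% ethanol for 30 min at 4 °C, and stained with PI plus RNase A at 37 °C for 45 min. Cells were filtered through 70 um mesh, and cell-cycle distribution was read by FACS.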

[9] = Induction of apoptosis in human Med1 cells assessed as late apoptotic cells by annexin-V/PI staining based flow cytometric analysis (reference value: 0.60%); assay type: functional, Medulloblastoma cell
Medulloblastoma cell [10] = experiment: Induction of apoptosis in mouse wildtype SMO expressing medulloblastoma cells assessed as necrotic cells by annexin-V/PI staining based flow cytometric analysis (reference value: 22%)
Hh-Light2 [11] = experiment: Upregulation of Sufu mRNA level in […] Hh-Light2 cells at 1 microM by qRT-PCR analysis; assay type: functional, cell-based
Procedure, shortened: (§2)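 Hh-Light2 (mouse 3T3 Gli-luciferase reporter line) cells were stimulated with Shh-N conditioned medium or SAG, alone or with JQ1 1 uM. Gli1, Gli2, Ptch1, Sufu, Smo and Brd4 mRNA were measured by SYBR Green qRT-PCR. Values are mean of triplicates ± SD.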

Hh-Light2 [12] = experiment: Upregulation of Ptch1 mRNA level in […] Hh-Light2 cells transfected with […] GlI2 by RT-PCR analysis; assay type: functional, cell-based; settings: dose 1.0 µM
Procedure, shortened: (§3)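 Hh-Light2 cells were transiently transfected with HA-Gli2-FL (murine) or Myc-GLI2-DN (N-terminally truncated human) and treated with drugs 24 h post-transfection. Ptch1 mRNA was measured by qRT-PCR. Values are mean of triplicates ± SD.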

Medulloblastoma cell [13] = experiment: Antitumor activity in […] medulloblastoma cells expressing SmoD477G mutant xenografted in NSG mouse assessed as decrease in tumor growth at 50 mg/kg/day, ip; assay type: functional, organism-based
Procedure, shortened: (§4)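 SmoWT-MB or SmoD477G-MB cells, 2x10e6 per flank, injected into both flanks of 4-6 week old NSG mice. After engraftment mice were randomized to vehicle, JQ1 50 mg/kg IP qd or GDC-0449 100 mg/kg PO qd until euthanasia was required. Tumor growth was measured by caliper; data are group means ± S.E.M.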

Medulloblastoma cell [14] = experiment: Antiproliferation of […] Hh driven medulloblastoma cells […] by cell titre glo assay; assay type: functional, cell-based
[15] = Induction of apoptosis in human Med1 cells assessed as viable cells by annexin-V/PI staining based flow cytometric analysis (reference value: 96.4%); assay type: functional, Medulloblastoma cell
Hh-Light2 [16] = experiment: Upregulation of Ptch1 mRNA level in […] Hh-Light2 cells at 1 microM by qRT-PCR analysis; assay type: functional, cell-based; procedure, shortened: as §2
Medulloblastoma cell [17] = experiment: Downregulation of sufu mRMA expression in […] Medulloblastoma cell expressing wildtype SMO at 1 microM by qRT-PCR analysis; assay type: functional, cell-based
Procedure, shortened: (§5)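 SmoWT-MB cells were treated with JQ1 at 1 uM (GDC-0449 or LDE225 at 0.1 uM as comparators). Gli1, Gli2, Smo, Sufu and Brd4 mRNA were measured by SYBR Green quantitative RT-PCR. Values are mean of triplicates ± SD.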

Medulloblastoma cell [18] = experiment: Downregulation of Smo mRMA expression in […] Medulloblastoma cell expressing wildtype SMO at 1 microM by qRT-PCR analysis; assay type: functional, cell-based; procedure, shortened: as §5
Medulloblastoma cell [19] = experiment: Antitumor activity in […] medulloblastoma expressing wildtype SMO xenografted in NSG mouse assessed as reduction in tumor growth at 50 mg/kg/day, ip; assay type: functional, organism-based; procedure, shortened: as §4
Hh-Light2 [20] = experiment: Inhibition of full length murine Gli2 expressed in […] Hh-Light2 cells assessed as reduction in mRNA level at 1 microM by qRT-PCR analysis; assay type: cell-based; settings: Mus musculus
Procedure, shortened: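 Hh-Light2 cells were transiently transfected with HA-Gli2-FL using Turbofect and treated 24 h later with 1 uM JQ1, GDC-0449, LDE225 or SANT-1. Gli1 mRNA was measured by qRT-PCR. Values are mean of triplicates ± SD.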

Medulloblastoma cell [21] = experiment: Antiproliferation of human Hh driven medulloblastoma cells by cell titre glo assay; assay type: functional, cell-based
Med1 [22] = experiment: Induction of cell cycle arrest in […] Med1 cells assessed as increased accumulation of cells in G1 phase by PI staining based FACS analysis; assay type: functional; procedure, shortened: as §1
Hh-Light2 [23] = experiment: Downregulation of Brd4 mRNA level in […] Hh-Light2 cells at 1 microM by qRT-PCR analysis; assay type: functional, cell-based; procedure, shortened: as §2
Hh-Light2 [24] = experiment: Upregulation of Smo mRNA level in […] Hh-Light2 cells at 1 microM by qRT-PCR analysis; assay type: functional, cell-based; procedure, shortened: as §2
[25] = Cytotoxicity in Ptch-mutated human Med1 cells expressing wildtype SMO by CellTiter-Glo analysis; assay type: functional, cell-based
Hh-Light2 [26] = experiment: Upregulation of Gli2 mRNA level in […] Hh-Light2 cells at 1 microM by qRT-PCR analysis; assay type: functional, cell-based; procedure, shortened: as §2
MEF [27] = experiment: Downregulation of Gli2 transcription in Sufu-/- MEF cells at 1 microM by […] analysis; assay type: functional, cell-based; settings: Mus musculus
[28] = Toxicity in NSG mouse xenografted with Med1 cells assessed as survival of mouse at 50 mg/kg/day, ip; assay type: organism-based; settings: in vivo
Procedure, shortened: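 Med1-MB cells carrying luciferase, 0.5x10e6, were injected into the cerebellum of NSG mice. After engraftment was confirmed, mice were randomized to JQ1 50 mg/kg IP daily or vehicle until euthanasia was required, and survival was recorded.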

Medulloblastoma cell [29] = experiment: Antiproliferative activity against in […] medulloblastoma cells expressing SmoWT-MB cells from mouse assessed as cell proliferation by EdU analysis; assay type: functional, cell-based
Procedure, shortened: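 SmoWT-MB cells given 0.1uM GDC-0449 or LDE225 (or JQ1 1 uM); 10uM EdU added for final 6-8hrs; EdU+ cells detected by Click-iT flow cytometry or imaging, DAPI counterstain; proliferation index = EdU+/DAPI+ cells; group means ± SD.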

MEF [30] = experiment: Downregulation of BRD4 mRNA level in Sufu-/- MEF cells by qRT-PCR analysis; assay type: functional, cell-based; settings: Mus musculus
Medulloblastoma cell [31] = experiment: Downregulation of BRD4 mRMA expression in […] Medulloblastoma cell expressing wildtype SMO at 1 microM by qRT-PCR analysis; assay type: functional, cell-based; procedure, shortened: as §5
Hh-Light2 [32] = experiment: Upregulation of Gli1 mRNA level in […] Hh-Light2 cells at 1 microM by qRT-PCR analysis; assay type: functional, cell-based; procedure, shortened: as §2
MEF [33] = experiment: Downregulation of Gli1 mRNA level in Sufu-/- MEF cells at 1 microM by qRT-PCR analysis; assay type: functional, cell-based; settings: Mus musculus
Procedure, shortened: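 Sufu−/− MEFs were treated with DMSO or inhibitors at 1 uM, and Gli1/Gli2 mRNA was measured by SYBR Green qRT-PCR (mean of triplicates ± SD). A time course with JQ1 1 uM included a 3 h point.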

Med1 [34] = experiment: Downregulation of Gli1mRNA expression in […] Med1 cells at 1 microM by qRT-PCR analysis; assay type: functional, cell-based
Procedure, shortened: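 Med1-MB cells were treated with JQ1 1 uM, and Gli1 mRNA was measured by SYBR Green qRT-PCR. Values are mean of triplicates ± SD.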

Medulloblastoma cell [35] = experiment: Induction of apoptosis in mouse wildtype SMO expressing medulloblastoma cells assessed as late apoptotic cells by annexin-V/PI staining based flow cytometric analysis (reference value: 2.5%)
Hh-Light2 [36] = experiment: Upregulation of Ptch1 mRNA level in […] Hh-Light2 cells transfected with full length murine Gli2 by RT-PCR analysis; assay type: functional, cell-based; settings: dose 1.0 µM; procedure, shortened: as §3
[37] = target: Bromodomain-containing protein 4 (Mus musculus) (UniProt Q9ESU6); experiment: Inhibition of BRD4 in mouse Hh-Light2 cells assessed as Gli1 mRNA level by qRT-PCR analysis
[38] = target: Bromodomain-containing protein 4 (Mus musculus) (UniProt Q9ESU6); experiment: Inhibition of BRD4 in mouse Hh-Light2 cells assessed as inhibition in Gli1 protein level by immunoblot analysis
MEF [39] = experiment: Downregulation of Gli1 protein expression in Sufu-/- MEF cells by immunoblot analysis; assay type: functional, cell-based; settings: Mus musculus
Procedure, shortened: (§6)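 Sufu−/− MEFs exposed to DMSO or 1 uM of JQ1, GDC-0449, LDE225 or SANT-1; RIPA lysis 30min on ice, cleared 13000rpm 15min 4°C; SDS-PAGE immunoblot with anti-GLI1, β-tubulin as loading control.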

[40] = target: Zinc finger protein GLI2 (Homo sapiens) (UniProt P10070); experiment: Inhibition of human GLI2 expressed in Hh-Light2 cells assessed as reduction in Gli1 mRNA expression level by qRT-PCR analysis; assay type: cell-based
Procedure, shortened: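 Hh-Light2 cells transiently transfected (Turbofect) with full-length murine HA-Gli2-FL or N-terminally truncated human Myc-GLI2-DN; drugs (1 uM JQ1, GDC-0449, LDE225 or SANT-1) added 24hr post-transfection; Gli1 mRNA by SYBR Green qRT-PCR; mean of triplicates ± SD.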

MEF [41] = experiment: Downregulation of Gli transcription in Sufu-/- MEF cells by immunoblot analysis; assay type: functional, cell-based; settings: Mus musculus; procedure, shortened: as §6

Sequence of Zinc finger protein GLI2 (Homo sapiens) (P10070 whole entry, the tested form may be a part): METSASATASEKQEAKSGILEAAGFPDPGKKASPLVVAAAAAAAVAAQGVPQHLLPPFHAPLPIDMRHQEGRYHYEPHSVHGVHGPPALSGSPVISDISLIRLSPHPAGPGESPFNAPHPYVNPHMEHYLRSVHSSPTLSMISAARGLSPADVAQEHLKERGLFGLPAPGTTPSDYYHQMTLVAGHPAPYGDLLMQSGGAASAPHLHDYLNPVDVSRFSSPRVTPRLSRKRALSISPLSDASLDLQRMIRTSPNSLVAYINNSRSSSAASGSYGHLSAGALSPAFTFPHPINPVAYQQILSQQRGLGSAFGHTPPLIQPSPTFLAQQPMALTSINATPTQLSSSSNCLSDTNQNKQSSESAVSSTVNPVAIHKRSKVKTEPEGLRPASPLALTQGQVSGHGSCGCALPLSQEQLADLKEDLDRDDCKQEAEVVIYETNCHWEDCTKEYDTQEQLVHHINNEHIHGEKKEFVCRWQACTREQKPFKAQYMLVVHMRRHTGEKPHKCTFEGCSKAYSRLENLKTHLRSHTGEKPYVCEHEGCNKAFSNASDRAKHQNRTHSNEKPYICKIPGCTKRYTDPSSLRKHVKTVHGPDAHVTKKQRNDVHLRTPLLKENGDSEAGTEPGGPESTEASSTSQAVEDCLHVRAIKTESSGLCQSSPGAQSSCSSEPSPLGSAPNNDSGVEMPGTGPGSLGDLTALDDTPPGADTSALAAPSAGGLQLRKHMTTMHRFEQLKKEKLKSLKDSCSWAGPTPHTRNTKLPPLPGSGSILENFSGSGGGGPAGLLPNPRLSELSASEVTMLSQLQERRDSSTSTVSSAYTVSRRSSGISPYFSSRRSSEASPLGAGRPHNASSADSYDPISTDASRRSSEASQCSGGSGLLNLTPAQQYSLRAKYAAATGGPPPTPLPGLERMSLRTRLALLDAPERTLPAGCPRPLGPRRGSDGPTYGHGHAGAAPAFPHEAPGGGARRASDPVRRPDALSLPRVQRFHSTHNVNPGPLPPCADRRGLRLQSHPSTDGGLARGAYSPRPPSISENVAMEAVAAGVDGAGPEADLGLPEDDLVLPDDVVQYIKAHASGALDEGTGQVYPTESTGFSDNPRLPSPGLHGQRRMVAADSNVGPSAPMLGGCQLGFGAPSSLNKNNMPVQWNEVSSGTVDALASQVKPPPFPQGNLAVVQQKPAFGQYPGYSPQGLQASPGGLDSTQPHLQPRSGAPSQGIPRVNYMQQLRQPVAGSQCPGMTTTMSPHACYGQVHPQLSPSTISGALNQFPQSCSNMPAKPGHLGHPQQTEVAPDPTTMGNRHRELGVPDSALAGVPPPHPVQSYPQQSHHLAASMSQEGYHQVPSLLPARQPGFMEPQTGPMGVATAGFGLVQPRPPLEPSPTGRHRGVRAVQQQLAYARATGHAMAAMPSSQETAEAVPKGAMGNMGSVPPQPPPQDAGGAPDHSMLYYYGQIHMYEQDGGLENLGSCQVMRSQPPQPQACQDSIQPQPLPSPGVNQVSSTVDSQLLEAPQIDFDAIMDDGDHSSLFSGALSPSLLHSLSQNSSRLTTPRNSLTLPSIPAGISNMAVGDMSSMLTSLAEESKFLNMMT
Sequence of Bromodomain-containing protein 4 (Danio rerio) (F1R5H6 whole entry): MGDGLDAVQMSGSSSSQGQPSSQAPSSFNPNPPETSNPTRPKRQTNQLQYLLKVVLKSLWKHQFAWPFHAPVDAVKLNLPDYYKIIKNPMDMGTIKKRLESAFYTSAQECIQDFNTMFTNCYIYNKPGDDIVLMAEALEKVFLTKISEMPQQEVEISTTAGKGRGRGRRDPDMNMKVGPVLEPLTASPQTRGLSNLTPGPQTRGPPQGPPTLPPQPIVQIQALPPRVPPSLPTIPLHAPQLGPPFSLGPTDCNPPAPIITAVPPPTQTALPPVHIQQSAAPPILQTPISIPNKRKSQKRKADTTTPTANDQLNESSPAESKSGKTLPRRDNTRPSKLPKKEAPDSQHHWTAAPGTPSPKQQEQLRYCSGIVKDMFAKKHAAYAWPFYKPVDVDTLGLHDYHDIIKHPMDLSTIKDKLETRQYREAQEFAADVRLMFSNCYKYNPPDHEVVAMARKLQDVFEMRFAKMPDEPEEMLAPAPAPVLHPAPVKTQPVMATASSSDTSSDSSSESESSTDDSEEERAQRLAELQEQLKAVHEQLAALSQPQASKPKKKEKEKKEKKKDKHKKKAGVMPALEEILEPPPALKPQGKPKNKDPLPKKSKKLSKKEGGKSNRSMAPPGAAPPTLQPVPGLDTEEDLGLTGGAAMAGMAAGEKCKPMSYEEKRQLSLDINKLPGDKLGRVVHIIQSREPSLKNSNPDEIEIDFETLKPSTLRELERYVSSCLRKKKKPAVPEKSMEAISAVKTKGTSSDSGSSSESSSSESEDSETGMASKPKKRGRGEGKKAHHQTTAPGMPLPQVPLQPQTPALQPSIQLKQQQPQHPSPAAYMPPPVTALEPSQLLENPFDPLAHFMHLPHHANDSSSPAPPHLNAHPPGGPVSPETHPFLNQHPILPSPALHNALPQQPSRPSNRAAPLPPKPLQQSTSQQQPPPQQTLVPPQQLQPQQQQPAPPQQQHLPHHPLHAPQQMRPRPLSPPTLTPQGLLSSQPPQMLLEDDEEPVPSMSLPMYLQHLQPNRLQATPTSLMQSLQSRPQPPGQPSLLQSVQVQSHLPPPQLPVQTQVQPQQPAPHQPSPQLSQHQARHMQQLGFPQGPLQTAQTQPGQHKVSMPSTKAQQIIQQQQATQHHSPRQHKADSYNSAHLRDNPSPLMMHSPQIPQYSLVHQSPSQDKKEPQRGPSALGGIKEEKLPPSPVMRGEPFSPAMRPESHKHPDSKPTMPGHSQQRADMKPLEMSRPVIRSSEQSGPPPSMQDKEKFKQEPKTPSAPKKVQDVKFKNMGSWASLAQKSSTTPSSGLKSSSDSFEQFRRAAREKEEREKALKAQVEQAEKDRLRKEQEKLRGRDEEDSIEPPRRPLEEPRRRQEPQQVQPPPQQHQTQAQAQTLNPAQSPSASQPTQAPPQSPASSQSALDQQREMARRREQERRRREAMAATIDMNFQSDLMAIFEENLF

## Cc1sc2c(c1C)C(c1ccc(Cl)cc1)=N[C@@H](CC(=O)OC(C)(C)C)c1nnc(C)n1-2
[1]
  Activity: 0.35%
Med1 [2]
  Activity: Active
[3]
  Activity: 10.1%
Medulloblastoma cell [4]
  Activity: 39.2%
Danio rerio
  Activity: Active
[5]
  inhibition: Active
Medulloblastoma cell [6]
  Activity: 0.64%
Medulloblastoma cell [7]
  IC50: ~50 nM
Med1 [8]
  Activity: Active
[9]
  Activity: 1.61%
Medulloblastoma cell [10]
  Activity: 54.7%
Hh-Light2 [11]
  Activity: inactive
Hh-Light2 [12]
  Activity: Active
Medulloblastoma cell [13]
  Activity: Active
Medulloblastoma cell [14]
  Activity: Active
[15]
  Activity: 87.9%
Hh-Light2 [16]
  Activity: Active
Medulloblastoma cell [17]
  Activity: Active
Medulloblastoma cell [18]
  Activity: Active
Medulloblastoma cell [19]
  Activity: Active
Hh-Light2 [20]
  inhibition: Active
Medulloblastoma cell [21]
  Activity: Active
Med1 [22]
  Activity: Active
Hh-Light2 [23]
  Activity: inactive
Hh-Light2 [24]
  Activity: Active
[25]
  IC50: ~50 nM
Hh-Light2 [26]
  Activity: Active
MEF [27]
  Activity: Active
[28]
  Activity: Non-Toxic
Medulloblastoma cell [29]
  Activity: Active
MEF [30]
  Activity: inactive
Medulloblastoma cell [31]
  Activity: Active
Hh-Light2 [32]
  Activity: Active
MEF [33]
  Activity: Active
Med1 [34]
  Activity: Active
Medulloblastoma cell [35]
  Activity: 5.44%
Hh-Light2 [36]
  Activity: inactive

## Cc1nn(-c2ccccc2)c(C)c1/C=N/N1CCN(Cc2ccccc2)CC1
[37]
  inhibition: Active
[38]
  inhibition: Active
MEF [39]
  Activity: inactive
[40]
  inhibition: inactive
MEF [41]
  Activity: inactive
